From ChEMBL document CHEMBL3525985, “Regiospecificity and stereospecificity of human UDP-glucuronosyltransferases in the glucuronidation of estriol, 16-epiestriol, 17-epiestriol, and 13-epiestradiol” (Drug Metab Dispos, 2013)

Experiments:
[1] = target: T1, UDP-glucuronosyltransferase 1A10 (Homo sapiens, UniProt Q9HAW8); experiment: Drug level assessed as recombinant human C-terminal His-tagged UGT1A10-mediated compound formation from 200 uM estriol after 15 to 60 mins by […] analysis in presence of UDPGA; assay type: ADME; conditions: recombinant enzyme
T1 sequence (Q9HAW8 whole entry): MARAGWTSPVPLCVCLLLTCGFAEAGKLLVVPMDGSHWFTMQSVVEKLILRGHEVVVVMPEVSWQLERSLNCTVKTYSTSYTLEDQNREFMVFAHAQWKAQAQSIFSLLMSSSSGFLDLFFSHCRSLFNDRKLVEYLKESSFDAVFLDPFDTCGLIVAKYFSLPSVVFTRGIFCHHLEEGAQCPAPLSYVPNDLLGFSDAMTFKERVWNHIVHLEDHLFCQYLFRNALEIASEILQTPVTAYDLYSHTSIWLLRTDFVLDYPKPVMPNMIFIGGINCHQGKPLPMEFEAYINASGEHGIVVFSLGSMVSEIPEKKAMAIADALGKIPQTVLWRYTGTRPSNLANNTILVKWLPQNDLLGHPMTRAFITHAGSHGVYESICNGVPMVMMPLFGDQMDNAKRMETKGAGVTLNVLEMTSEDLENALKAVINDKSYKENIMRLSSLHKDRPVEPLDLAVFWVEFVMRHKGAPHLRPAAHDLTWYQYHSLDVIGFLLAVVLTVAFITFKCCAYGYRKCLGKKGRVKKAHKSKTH
Procedure, shortened: (§1)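 UGT-enriched insect cell membranes (5 or 50 µg) in 50 mM phosphate pH 7.4, 10 mM MgCl2, 5 mM UDPGA; substrate 200 µM in DMSO (10% final); 15–60 min at 37°C; stopped with perchloric acid, on ice, centrifuged; glucuronides resolved by HPLC. Triplicates, no-UDPGA controls; rates normalized to relative UGT expression; substrate consumption ≤10%.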

[2] = target: T1, UDP-glucuronosyltransferase 1A10; experiment: Drug level assessed as recombinant human C-terminal His-tagged UGT1A10-mediated compound formation from 200 uM 16-epiestriol after 15 to 60 mins by […] analysis in presence of UDPGA; assay type: ADME; conditions: recombinant enzyme; procedure, shortened: as §1
[3] = target: T2, UDP-glucuronosyltransferase 2B7 (Homo sapiens, UniProt P16662); experiment: Drug level assessed as recombinant human C-terminal His-tagged UGT2B7-mediated compound formation from 8 mg 16-epiestriol after 5 hrs by NMR spectroscopic analysis in presence of UDPGA; assay type: ADME; conditions: recombinant enzyme
T2 sequence (P16662 whole entry): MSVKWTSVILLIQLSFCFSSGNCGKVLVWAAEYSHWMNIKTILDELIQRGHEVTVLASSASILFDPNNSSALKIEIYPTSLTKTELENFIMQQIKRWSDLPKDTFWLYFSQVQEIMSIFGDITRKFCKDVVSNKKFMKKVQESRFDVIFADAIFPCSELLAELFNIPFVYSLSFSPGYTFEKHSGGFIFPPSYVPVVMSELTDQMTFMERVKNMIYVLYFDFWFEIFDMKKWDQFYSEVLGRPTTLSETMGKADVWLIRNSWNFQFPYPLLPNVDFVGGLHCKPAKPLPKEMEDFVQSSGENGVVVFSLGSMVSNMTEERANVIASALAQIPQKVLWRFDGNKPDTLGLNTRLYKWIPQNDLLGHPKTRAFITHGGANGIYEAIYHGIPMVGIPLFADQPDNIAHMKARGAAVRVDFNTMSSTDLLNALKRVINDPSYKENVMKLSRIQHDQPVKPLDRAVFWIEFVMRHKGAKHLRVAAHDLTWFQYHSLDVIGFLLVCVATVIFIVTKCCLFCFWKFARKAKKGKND
Procedure, shortened: (§2)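 Preparative biosynthesis: 4 mg 17-epiestriol or 8 mg 16-epiestriol with UGT2B7-enriched insect cell homogenate in 50 mM phosphate pH 7.4, 10 mM MgCl2, 50 mM UDPGA, 10% DMSO. Glucuronides fractionated by HPLC (0.1% HCOOH replacing phosphate, UV 280 nm), concentrated, lyophilized, then examined by NMR.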

UGT2A2 (Homo sapiens) = experiment: Drug level assessed as recombinant human C-terminal His-tagged UGT2A2-mediated compound formation from at 200 uM 13-epiestradiol after 15 to 60 mins by HPLC analysis in presence of UDPGA; conditions: recombinant enzyme
[4] = target: T2, UDP-glucuronosyltransferase 2B7; experiment: Drug level assessed as recombinant human C-terminal His-tagged UGT2B7-mediated compound formation from 200 uM 17-epiestriol after 15 to 60 mins by HPLC analysis in presence of UDPGA; assay type: ADME; conditions: recombinant enzyme; procedure, shortened: as §1
[5] = system: [H][C@@]12CCc3cc(O)ccc3[C@@]1([H])CC[C@]1(C)[C@H](O)[C@H](O)C[C@@]21[H]; experiment: Drug metabolism assessed as human UGT1A10 F93G mutant-mediated 17-epiestriol-3-glucuronide formation after 15 to 60 mins by Michaelis-Menten equation analysis in presence of UDPGA; assay type: ADME
Procedure, shortened: (§3)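 UGT-enriched insect cell membranes (5 or 50 µg) were incubated with 0.2–300 µM aglycone in DMSO (10% final), 5 mM UDPGA, 10 mM MgCl2 and 50 mM phosphate pH 7.4 at 37°C. Reactions were stopped with perchloric acid and glucuronides measured by HPLC. Assays were in triplicate with substrate consumption ≤10%, rates normalized to relative UGT expression, and kinetics fitted to Michaelis-Menten.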

[6] = system: C[C@]12CC[C@@H]3c4ccc(O)cc4CC[C@H]3[C@@H]1C[C@H](O)[C@@H]2O; experiment: Drug metabolism assessed as human UGT1A10 F93G mutant-mediated 16-epiestriol-3-glucuronide formation after 15 to 60 mins by Michaelis-Menten equation analysis in presence of UDPGA; assay type: ADME; procedure, shortened: as §3
[7] = system: C[C@]12CC[C@@H]3c4ccc(O)cc4CC[C@H]3[C@@H]1C[C@@H](O)[C@@H]2O; experiment: Drug metabolism assessed as human UGT1A10 F93G mutant-mediated estriol-3-glucuronide formation after 15 to 60 mins by Michaelis-Menten equation analysis in presence of UDPGA; assay type: ADME; procedure, shortened: as §3
[8] = target: T2, UDP-glucuronosyltransferase 2B7; experiment: Drug level assessed as recombinant human C-terminal His-tagged UGT2B7-mediated compound formation from 4 mg 17-epiestriol after 5 hrs by NMR spectroscopic analysis in presence of UDPGA; assay type: ADME; conditions: recombinant enzyme; procedure, shortened: as §2
[9] = substrate: C[C@]12CC[C@@H]3c4ccc(O)cc4CC[C@H]3[C@@H]1C[C@H](O)[C@@H]2O; experiment: Drug metabolism assessed as recombinant human C-terminal His-tagged UGT1A10-mediated 16-epiestriol-3-glucuronide formation after 15 to 60 mins by Michaelis-Menten equation analysis in presence of UDPGA; assay type: ADME
Procedure, shortened: (§4)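 For kinetics, the aglycone ranged from 0.2 to 300 μM in DMSO (10% final) with 5 mM UDPGA, 10 mM MgCl₂ and 50 mM phosphate pH 7.4. Enzyme was UGT-enriched insect cell membranes. Incubation was 15–60 min at 37°C, in triplicate, keeping substrate consumption ≤10%. Products were measured by HPLC and fitted to Michaelis-Menten. Rates were normalized to expression level.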

[10] = substrate: [H][C@@]12CCc3cc(O)ccc3[C@@]1([H])CC[C@]1(C)[C@H](O)[C@H](O)C[C@@]21[H]; experiment: Drug metabolism assessed as recombinant human C-terminal His-tagged UGT1A10-mediated 17-epiestriol-3-glucuronide formation after 15 to 60 mins by Michaelis-Menten equation analysis in presence of UDPGA; assay type: ADME; procedure, shortened: as §3
[11] = substrate: C[C@]12CC[C@@H]3c4ccc(O)cc4CC[C@H]3[C@@H]1C[C@@H](O)[C@@H]2O; experiment: Drug metabolism assessed as recombinant human C-terminal His-tagged UGT1A10-mediated estriol-3-glucuronide formation after 15 to 60 mins by Michaelis-Menten equation analysis in presence of UDPGA; assay type: ADME; procedure, shortened: as §4
[12] = substrate: [H][C@@]12CCc3cc(O)ccc3[C@@]1([H])CC[C@]1(C)[C@H](O)[C@H](O)C[C@@]21[H]; experiment: Drug metabolism assessed as recombinant human C-terminal His-tagged UGT2B7-mediated 17-epiestriol-16-glucuronide formation after 15 to 60 mins by Michaelis-Menten equation analysis in presence of UDPGA; assay type: ADME; procedure, shortened: as §3
[13] = substrate: C[C@]12CC[C@@H]3c4ccc(O)cc4CC[C@H]3[C@@H]1C[C@@H](O)[C@@H]2O; experiment: Drug metabolism assessed as recombinant human C-terminal His-tagged UGT2B7-mediated estriol-16-glucuronide formation after 15 to 60 mins by Michaelis-Menten equation analysis in presence of UDPGA; assay type: ADME
Procedure, shortened: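 Kinetics with His-tagged UGT-enriched insect-cell membranes (5 or 50 µg): aglycone 0.2–300 µM in 10% DMSO, 5 mM UDPGA, 10 mM MgCl₂, 50 mM phosphate pH 7.4, 15–60 min at 37°C. Substrate consumption kept at or below 10%. Glucuronides quantified by HPLC in triplicate, rates normalized to expression, and data fitted to Michaelis-Menten.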

[14] = substrate: C[C@]12CC[C@@H]3c4ccc(O)cc4CC[C@H]3[C@@H]1C[C@H](O)[C@@H]2O; experiment: Drug metabolism assessed as recombinant human C-terminal His-tagged UGT2B7-mediated 16-epiestriol-16-glucuronide formation after 15 to 60 mins by Michaelis-Menten equation analysis in presence of UDPGA; assay type: ADME; procedure, shortened: as §4

C[C@]12CC[C@@H]3c4ccc(O)cc4CC[C@H]3[C@@H]1C[C@@H](O[C@@H]1O[C@H](C(=O)O)[C@@H](O)[C@H](O)[C@H]1O)[C@@H]2O
Drug metabolism [1]: metabolite_detected

C[C@]12CC[C@@H]3c4ccc(O)cc4CC[C@H]3[C@@H]1C[C@H](O)[C@@H]2O[C@@H]1O[C@H](C(=O)O)[C@@H](O)[C@H](O)[C@H]1O
Drug metabolism [2]: metabolite_detected | Drug metabolism [3]: metabolite_detected

C[C@@]12CC[C@@H]3c4ccc(O)cc4CC[C@H]3[C@@H]1CC[C@@H]2O[C@@H]1O[C@H](C(=O)O)[C@@H](O)[C@H](O)[C@H]1O
Drug metabolism (UGT2A2 (Homo sapiens)): metabolite_detected

C[C@]12CC[C@@H]3c4ccc(O[C@@H]5O[C@H](C(=O)O)[C@@H](O)[C@H](O)[C@H]5O)cc4CC[C@H]3[C@@H]1C[C@@H](O)[C@@H]2O
Drug metabolism [1]: metabolite_detected

C[C@]12CC[C@@H]3c4ccc(O[C@@H]5O[C@H](C(=O)O)[C@@H](O)[C@H](O)[C@H]5O)cc4CC[C@H]3[C@@H]1C[C@@H](O)[C@H]2O
Drug metabolism [4]: metabolite_detected

UDP-glucuronosyltransferase 1A10 (Homo sapiens; F93G)
Km [5]: 51.1 µM | Vmax [5]: 0.00571 µmol/min/mg | Km [6]: 186 µM | Vmax [6]: 0.00225 µmol/min/mg | Km [7]: 230 µM | Vmax [7]: 0.00754 µmol/min/mg

C[C@]12CC[C@@H]3c4ccc(O)cc4CC[C@H]3[C@@H]1C[C@@H](O)[C@H]2O[C@@H]1O[C@H](C(=O)O)[C@@H](O)[C@H](O)[C@H]1O
Drug metabolism [8]: metabolite_detected | Drug metabolism [4]: metabolite_detected

C[C@]12CC[C@@H]3c4ccc(O)cc4CC[C@H]3[C@@H]1C[C@H](O[C@@H]1O[C@H](C(=O)O)[C@@H](O)[C@H](O)[C@H]1O)[C@@H]2O
Drug metabolism [2]: metabolite_detected | Drug metabolism [3]: metabolite_detected

C[C@]12CC[C@@H]3c4ccc(O)cc4CC[C@H]3[C@@H]1C[C@@H](O[C@@H]1O[C@H](C(=O)O)[C@@H](O)[C@H](O)[C@H]1O)[C@H]2O
Drug metabolism [4]: metabolite_not_detected

C[C@]12CC[C@@H]3c4ccc(O)cc4CC[C@H]3[C@@H]1C[C@@H](O)[C@@H]2O[C@@H]1O[C@H](C(=O)O)[C@@H](O)[C@H](O)[C@H]1O
Drug metabolism [1]: metabolite_detected

C[C@]12CC[C@@H]3c4ccc(O[C@@H]5O[C@H](C(=O)O)[C@@H](O)[C@H](O)[C@H]5O)cc4CC[C@H]3[C@@H]1C[C@H](O)[C@@H]2O
Drug metabolism [2]: metabolite_detected

B1: UDP-glucuronosyltransferase 1A10 (Homo sapiens) (protein)
chain: MARAGWTSPVPLCVCLLLTCGFAEAGKLLVVPMDGSHWFTMQSVVEKLILRGHEVVVVMPEVSWQLERSLNCTVKTYSTSYTLEDQNREFMVFAHAQWKAQAQSIFSLLMSSSSGFLDLFFSHCRSLFNDRKLVEYLKESSFDAVFLDPFDTCGLIVAKYFSLPSVVFTRGIFCHHLEEGAQCPAPLSYVPNDLLGFSDAMTFKERVWNHIVHLEDHLFCQYLFRNALEIASEILQTPVTAYDLYSHTSIWLLRTDFVLDYPKPVMPNMIFIGGINCHQGKPLPMEFEAYINASGEHGIVVFSLGSMVSEIPEKKAMAIADALGKIPQTVLWRYTGTRPSNLANNTILVKWLPQNDLLGHPMTRAFITHAGSHGVYESICNGVPMVMMPLFGDQMDNAKRMETKGAGVTLNVLEMTSEDLENALKAVINDKSYKENIMRLSSLHKDRPVEPLDLAVFWVEFVMRHKGAPHLRPAAHDLTWYQYHSLDVIGFLLAVVLTVAFITFKCCAYGYRKCLGKKGRVKKAHKSKTH
Km [9]: 59.8 µM | Vmax [9]: 0.0077 µmol/min/mg | Km [10]: 337 µM | Vmax [10]: 0.000958 µmol/min/mg | Km [11]: 68.4 µM | Vmax [11]: 0.0012 µmol/min/mg

B2: UDP-glucuronosyltransferase 2B7 (Homo sapiens) (protein)
chain: MSVKWTSVILLIQLSFCFSSGNCGKVLVWAAEYSHWMNIKTILDELIQRGHEVTVLASSASILFDPNNSSALKIEIYPTSLTKTELENFIMQQIKRWSDLPKDTFWLYFSQVQEIMSIFGDITRKFCKDVVSNKKFMKKVQESRFDVIFADAIFPCSELLAELFNIPFVYSLSFSPGYTFEKHSGGFIFPPSYVPVVMSELTDQMTFMERVKNMIYVLYFDFWFEIFDMKKWDQFYSEVLGRPTTLSETMGKADVWLIRNSWNFQFPYPLLPNVDFVGGLHCKPAKPLPKEMEDFVQSSGENGVVVFSLGSMVSNMTEERANVIASALAQIPQKVLWRFDGNKPDTLGLNTRLYKWIPQNDLLGHPKTRAFITHGGANGIYEAIYHGIPMVGIPLFADQPDNIAHMKARGAAVRVDFNTMSSTDLLNALKRVINDPSYKENVMKLSRIQHDQPVKPLDRAVFWIEFVMRHKGAKHLRVAAHDLTWFQYHSLDVIGFLLVCVATVIFIVTKCCLFCFWKFARKAKKGKND
Km [12]: 0.6 µM | Vmax [12]: 0.00082 µmol/min/mg | Km [13]: 10.3 µM | Vmax [13]: 0.00151 µmol/min/mg | Km [14]: 38.4 µM | Vmax [14]: 0.00387 µmol/min/mg
